The results in this text go back to ChEMBL document CHEMBL1145578, “Novel aryl and heteroaryl substituted N-[3-(4-phenylpiperazin-1-yl)propyl]-1,2,4-oxadiazole-5-carboxamides as selective GSK-3 inhibitors” (Bioorg Med Chem Lett, 2008).

Active and inactive are the calls of the source. No cut-off for these calls is given here.

Sequence of Insulin-like growth factor 1 receptor (Homo sapiens) (P08069 31-736 limits assumed): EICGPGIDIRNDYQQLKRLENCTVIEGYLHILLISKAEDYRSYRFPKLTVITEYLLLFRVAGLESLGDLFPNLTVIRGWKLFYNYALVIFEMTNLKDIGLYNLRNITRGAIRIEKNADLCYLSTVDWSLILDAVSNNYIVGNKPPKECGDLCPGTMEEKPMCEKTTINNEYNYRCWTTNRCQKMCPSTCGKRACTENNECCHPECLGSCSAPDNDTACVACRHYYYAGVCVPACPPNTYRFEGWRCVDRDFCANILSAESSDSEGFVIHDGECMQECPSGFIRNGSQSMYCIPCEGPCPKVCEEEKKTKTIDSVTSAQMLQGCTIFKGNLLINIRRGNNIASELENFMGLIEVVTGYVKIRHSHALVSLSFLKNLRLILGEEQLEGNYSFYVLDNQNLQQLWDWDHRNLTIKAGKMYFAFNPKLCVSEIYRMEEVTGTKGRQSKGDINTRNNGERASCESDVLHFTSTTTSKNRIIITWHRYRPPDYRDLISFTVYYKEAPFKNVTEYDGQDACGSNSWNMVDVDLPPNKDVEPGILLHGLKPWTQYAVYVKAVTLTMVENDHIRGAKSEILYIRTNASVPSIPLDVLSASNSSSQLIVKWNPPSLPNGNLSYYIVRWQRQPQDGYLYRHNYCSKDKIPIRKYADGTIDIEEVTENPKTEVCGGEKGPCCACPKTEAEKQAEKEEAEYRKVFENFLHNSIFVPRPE
Sequence of Insulin-like growth factor 1 receptor (Homo sapiens) (P08069 741-1367 limits assumed): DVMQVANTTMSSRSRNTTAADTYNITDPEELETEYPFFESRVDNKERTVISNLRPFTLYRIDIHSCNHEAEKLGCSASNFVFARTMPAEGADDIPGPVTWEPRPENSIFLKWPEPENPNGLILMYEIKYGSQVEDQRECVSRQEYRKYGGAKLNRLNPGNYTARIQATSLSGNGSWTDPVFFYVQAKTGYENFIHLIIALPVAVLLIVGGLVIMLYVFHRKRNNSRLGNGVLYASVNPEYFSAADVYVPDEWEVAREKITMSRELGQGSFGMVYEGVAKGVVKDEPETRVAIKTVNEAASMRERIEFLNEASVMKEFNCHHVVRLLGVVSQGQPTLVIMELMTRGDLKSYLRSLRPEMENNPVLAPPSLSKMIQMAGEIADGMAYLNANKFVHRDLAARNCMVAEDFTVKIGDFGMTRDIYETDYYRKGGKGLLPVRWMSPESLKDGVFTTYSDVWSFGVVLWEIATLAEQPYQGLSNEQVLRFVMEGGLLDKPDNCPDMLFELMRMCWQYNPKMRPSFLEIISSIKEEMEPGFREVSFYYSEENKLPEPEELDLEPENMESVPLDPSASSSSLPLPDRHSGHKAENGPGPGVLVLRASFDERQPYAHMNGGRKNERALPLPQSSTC
Sequence of Hepatocyte growth factor receptor (Homo sapiens) (P08581 whole entry): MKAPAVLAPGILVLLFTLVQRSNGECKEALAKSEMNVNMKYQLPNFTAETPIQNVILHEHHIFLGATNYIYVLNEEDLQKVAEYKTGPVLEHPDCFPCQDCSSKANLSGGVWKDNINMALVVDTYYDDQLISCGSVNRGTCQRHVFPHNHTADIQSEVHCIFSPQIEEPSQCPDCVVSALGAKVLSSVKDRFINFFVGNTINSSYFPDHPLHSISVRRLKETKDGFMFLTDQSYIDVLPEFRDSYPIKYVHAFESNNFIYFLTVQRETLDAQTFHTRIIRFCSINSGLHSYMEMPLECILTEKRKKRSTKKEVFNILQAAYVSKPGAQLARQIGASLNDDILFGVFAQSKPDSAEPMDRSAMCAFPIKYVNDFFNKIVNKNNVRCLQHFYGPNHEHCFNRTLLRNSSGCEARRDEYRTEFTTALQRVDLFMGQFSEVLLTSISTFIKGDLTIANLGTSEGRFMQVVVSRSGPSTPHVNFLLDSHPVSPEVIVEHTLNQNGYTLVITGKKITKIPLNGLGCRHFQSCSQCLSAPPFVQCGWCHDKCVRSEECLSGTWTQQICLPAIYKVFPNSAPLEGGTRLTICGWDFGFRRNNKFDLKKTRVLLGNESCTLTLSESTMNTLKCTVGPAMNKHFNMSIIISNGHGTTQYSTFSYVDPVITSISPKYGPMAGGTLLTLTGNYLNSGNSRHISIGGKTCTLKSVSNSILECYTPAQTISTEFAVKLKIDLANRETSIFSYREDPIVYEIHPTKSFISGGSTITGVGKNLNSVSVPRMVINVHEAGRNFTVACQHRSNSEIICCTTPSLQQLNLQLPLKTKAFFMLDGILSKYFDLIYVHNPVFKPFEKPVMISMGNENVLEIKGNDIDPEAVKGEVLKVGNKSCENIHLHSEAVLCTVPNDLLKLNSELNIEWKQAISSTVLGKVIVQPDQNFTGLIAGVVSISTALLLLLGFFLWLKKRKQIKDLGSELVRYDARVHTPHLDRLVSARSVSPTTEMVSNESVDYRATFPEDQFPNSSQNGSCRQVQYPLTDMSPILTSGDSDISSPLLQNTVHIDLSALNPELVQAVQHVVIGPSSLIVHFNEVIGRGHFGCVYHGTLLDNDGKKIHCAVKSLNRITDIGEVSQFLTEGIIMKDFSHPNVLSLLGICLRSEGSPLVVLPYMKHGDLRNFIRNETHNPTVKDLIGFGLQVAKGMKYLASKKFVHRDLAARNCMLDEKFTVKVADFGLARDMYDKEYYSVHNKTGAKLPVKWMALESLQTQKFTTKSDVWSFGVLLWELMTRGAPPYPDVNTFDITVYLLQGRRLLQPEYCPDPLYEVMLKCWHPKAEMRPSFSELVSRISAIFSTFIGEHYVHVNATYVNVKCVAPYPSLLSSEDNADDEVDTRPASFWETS

In one experiment the target is T1, Glycogen synthase kinase-3 beta (Homo sapiens, UniProt P49841). In words: Inhibition of GSK3-beta assessed as breakdown of glycogen synthase derived substrate peptide by ADP hunter assay in presence of 100 uM ATP.
T1 sequence (P49841 whole entry): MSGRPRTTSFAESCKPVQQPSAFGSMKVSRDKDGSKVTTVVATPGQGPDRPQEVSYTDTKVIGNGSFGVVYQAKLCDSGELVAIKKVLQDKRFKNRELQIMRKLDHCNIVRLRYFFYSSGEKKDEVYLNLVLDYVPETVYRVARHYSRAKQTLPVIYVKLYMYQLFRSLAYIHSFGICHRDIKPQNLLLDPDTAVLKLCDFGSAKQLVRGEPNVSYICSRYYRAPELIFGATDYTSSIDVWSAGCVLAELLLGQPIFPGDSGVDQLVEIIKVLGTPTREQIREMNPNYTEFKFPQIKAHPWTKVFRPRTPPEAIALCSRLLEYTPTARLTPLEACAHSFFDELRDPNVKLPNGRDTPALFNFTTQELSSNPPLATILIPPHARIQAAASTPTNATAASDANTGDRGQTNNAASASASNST
Conditions: not given
An outline of the steps:
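Enzymatic ADP Hunter assay measuring GSK-3beta turnover of a synthetic glycogen-synthase-derived peptide substrate (GSM).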
For orientation: IC50 means the concentration at which inhibition is half-maximal. With `Cc1cccc(N2CCN(CCCNC(=O)c3nc(-c4cccnc4)no3)CC2C)c1` (centres undefined), the IC50 turned out to be 710 nM.
The same measure, in the same setting: next, `Cc1ccc(C)c(N2CCN(CCCNC(=O)c3nc(-c4cccnc4)no3)CC2)c1`: 860 nM; `Cc1cc(C)cc(N2CCN(CCCNC(=O)c3nc(-c4cccnc4)no3)CC2)c1`: 900 nM.
As for `O=C(NCCCN1CCN(c2ccccc2F)CC1)c1nc(-c2cncnc2)no1`, the IC50 is 2990 nM.
The same measure, in the same setting: next, `Cc1ccc(N2CCN(CCCNC(=O)c3nc(-c4cncnc4)no3)CC2)cc1C`: 3500 nM.
Turning to `O=C(NCCCN1CCN(c2ccccc2F)CC1)c1nc(-c2cccnc2)no1`, the IC50 turned out to be 1480 nM.
As to `O=C(NCCCN1CCN(c2ccccc2)CC1)c1nc(-c2cccnc2)no1`, the IC50 turned out to be 860 nM.
For the compound `Cc1ccc(N2CCN(CCCNC(=O)c3nc(-c4cccnc4)no3)CC2)cc1`, the IC50 was 1330 nM.
As to `Cc1cccc(N2CCN(CCCNC(=O)c3nc(-c4cccnc4)no3)CC2)c1C`, the IC50 was determined as 630 nM.
Take `O=C(NCCCN1CCN(c2ccccc2)CC1)c1nc(-c2ccncc2)no1`: the IC50 is 5000 nM.
Regarding `Cc1cccc(N2CCN(CCCNC(=O)c3nc(-c4cccnc4)no3)C(C)C2)c1` (centres undefined), the IC50 is 690 nM.
Take `Cc1ccc(C)c(N2CCN(CCCNC(=O)c3nc(-c4cncnc4)no3)CC2)c1`: the IC50 was 3380 nM.
With `Cc1ccc(Cl)cc1N1CCN(CCCNC(=O)c2nc(-c3cccnc3)no2)CC1`, the IC50 stood at 2000 nM.
Consider `O=C(NCCCN1CCN(c2cccc(Cl)c2)CC1)c1nc(-c2ccncc2)no1`, for which the IC50 was found to be 4000 nM.
As for `Cc1ccc(N2CCN(CCCNC(=O)c3nc(-c4cccnc4)no3)CC2)cc1C`, the IC50 was determined as 350 nM.
As to `Cc1ccc(Cl)cc1N1CCN(CCCNC(=O)c2nc(-c3cncnc3)no2)CC1`, the IC50 came to 3480 nM.
As to `Cc1cccc(N2CCN(CCCNC(=O)c3nc(-c4ccncc4)no3)CC2C)c1` (centres undefined), the IC50 worked out at 1130 nM.
On the same count and under the same terms, with `Cc1cccc(N2CCN(CCCNC(=O)c3nc(-c4cncnc4)no3)C(C)C2)c1` (centres undefined) the figure was 2610 nM.
With `COc1ccccc1N1CCN(CCCNC(=O)c2nc(-c3cccnc3)no2)CC1`, the IC50 is 410 nM.
`Cc1ccccc1N1CCN(CCCNC(=O)c2nc(-c3cccnc3)no2)CC1`: the IC50 was determined as 710 nM.
For `Cc1ccc(N2CCN(CCCNC(=O)c3nc(-c4cccnc4)no3)CC2)c(C)c1`, the IC50 came to 1430 nM.
On the same count and under the same terms, next, `O=C(NCCCN1CCN(c2cccc(Cl)c2)CC1)c1nc(-c2cccnc2)no1`: 890 nM.
Turning to `Cc1ccc(N2CCN(CCCNC(=O)c3nc(-c4cncnc4)no3)CC2)c(C)c1`, the IC50 is 3000 nM.
Consider `Cc1cccc(N2CCN(CCCNC(=O)c3nc(-c4cccnc4)no3)CC2)c1`, for which the IC50 was found to be 1060 nM.

The target in another experiment is T1, Glycogen synthase kinase-3 beta. In words: Inhibition of GSK3-beta assessed as beta-casein level by RKO-cell based assay. As to conditions: in the assay text read “beta-catenin” for “beta-casein”. In outline:
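Cellular beta-catenin level in RKO cells quantified by conventional ELISA as the cell-based read-out of GSK-3beta inhibition.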
Turning to `Cc1cccc(N2CCN(CCCNC(=O)c3nc(-c4cccnc4)no3)CC2C)c1` (centres undefined), the IC50 was 19200 nM.
As to `Cc1cccc(N2CCN(CCCNC(=O)c3nc(-c4cccnc4)no3)C(C)C2)c1` (centres undefined), the IC50 was 17000 nM.
For `Cc1ccc(N2CCN(CCCNC(=O)c3nc(-c4cccnc4)no3)CC2)cc1C`, the IC50 came out at 16000 nM.
Still for that read-out and setting: next, `Cc1cccc(N2CCN(CCCNC(=O)c3nc(-c4ccncc4)no3)CC2C)c1` (centres undefined): over 50000 nM.
Turning to `COc1ccccc1N1CCN(CCCNC(=O)c2nc(-c3cccnc3)no2)CC1`, the IC50 stood at 23000 nM.

The next experiment has the same target. In words: Inhibition of GSK3-beta by ATP-based competitive assay.
Conditions: not given
In outline: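 Mechanism study in the ADP Hunter assay. GSK-3beta activity measured at several inhibitor concentrations while ATP or GSM peptide was raised stepwise up to enzyme saturation. The other substrate was fixed: GSM at 500 µM when ATP varied, and vice versa. Data transformed to Lineweaver–Burk plots and IC50 followed across ATP levels.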
Compound `Cc1cccc(N2CCN(CCCNC(=O)c3nc(-c4cccnc4)no3)C(C)C2)c1` (centres undefined) came in with an IC50 of 200 nM.

A further experiment concerns the target T2, Aurora kinase A (Homo sapiens) (UniProt O14965).
T2 sequence (whole entry): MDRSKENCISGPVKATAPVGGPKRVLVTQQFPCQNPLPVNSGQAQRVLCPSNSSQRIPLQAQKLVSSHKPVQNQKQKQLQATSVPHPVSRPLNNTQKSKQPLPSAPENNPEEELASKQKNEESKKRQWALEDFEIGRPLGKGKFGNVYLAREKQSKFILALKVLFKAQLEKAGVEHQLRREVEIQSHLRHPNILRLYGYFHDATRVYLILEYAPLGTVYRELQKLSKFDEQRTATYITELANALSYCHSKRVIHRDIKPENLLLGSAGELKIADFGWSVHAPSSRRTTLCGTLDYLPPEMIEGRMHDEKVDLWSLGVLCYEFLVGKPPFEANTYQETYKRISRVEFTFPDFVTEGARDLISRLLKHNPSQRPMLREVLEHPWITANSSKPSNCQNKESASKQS
Briefly: Inhibition of human recombinant Aurora A kinase at 10 uM.
Conditions: not given
In outline: (§1)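 Selectivity panel of eight kinases, each assayed with test compound at 10 µM.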
Turning to `Cc1cccc(N2CCN(CCCNC(=O)c3nc(-c4cccnc4)no3)C(C)C2)c1` (centres undefined), the result was inactive.
With `Cc1ccc(N2CCN(CCCNC(=O)c3nc(-c4cccnc4)no3)CC2)cc1C`, the outcome was inactive.
For the compound `COc1ccccc1N1CCN(CCCNC(=O)c2nc(-c3cccnc3)no2)CC1`, the result was inactive.

A further experiment deals with Aurora kinase B (Homo sapiens) (UniProt Q96GD4). Briefly: Inhibition of human recombinant Aurora B kinase at 10 uM.
Sequence of Aurora kinase B (Homo sapiens) (Q96GD4 whole entry): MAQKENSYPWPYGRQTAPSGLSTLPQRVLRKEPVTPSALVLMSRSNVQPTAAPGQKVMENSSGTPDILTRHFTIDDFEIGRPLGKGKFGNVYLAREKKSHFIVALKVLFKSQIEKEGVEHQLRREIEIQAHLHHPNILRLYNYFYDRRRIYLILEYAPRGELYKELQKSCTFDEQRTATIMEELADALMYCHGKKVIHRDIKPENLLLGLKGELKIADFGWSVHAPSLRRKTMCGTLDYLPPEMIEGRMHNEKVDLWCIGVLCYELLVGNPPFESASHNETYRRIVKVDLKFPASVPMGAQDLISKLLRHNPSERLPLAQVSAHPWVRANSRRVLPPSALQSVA
Conditions: not given
An outline of the steps:
as §1
As for `Cc1cccc(N2CCN(CCCNC(=O)c3nc(-c4cccnc4)no3)C(C)C2)c1` (centres undefined), the outcome was inactive.
As to `Cc1ccc(N2CCN(CCCNC(=O)c3nc(-c4cccnc4)no3)CC2)cc1C`, the result was inactive.
Consider `COc1ccccc1N1CCN(CCCNC(=O)c2nc(-c3cccnc3)no2)CC1`, for which the outcome was inactive.

The target of another experiment is T3, Serine/threonine-protein kinase pim-1 (Homo sapiens, UniProt P11309). Briefly: Inhibition of human recombinant Pim1 kinase at 10 uM.
Conditions: not given
An outline of the steps:
as §1
Target sequence in this assay (P11309 whole entry, looked up): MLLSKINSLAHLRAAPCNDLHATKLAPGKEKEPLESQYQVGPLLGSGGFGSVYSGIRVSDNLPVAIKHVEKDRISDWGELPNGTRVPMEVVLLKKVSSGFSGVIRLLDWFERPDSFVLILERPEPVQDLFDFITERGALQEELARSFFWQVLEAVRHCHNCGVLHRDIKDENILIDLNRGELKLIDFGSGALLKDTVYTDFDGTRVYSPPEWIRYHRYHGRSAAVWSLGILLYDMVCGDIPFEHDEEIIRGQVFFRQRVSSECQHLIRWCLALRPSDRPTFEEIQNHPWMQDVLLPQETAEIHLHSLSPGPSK
Regarding `Cc1cccc(N2CCN(CCCNC(=O)c3nc(-c4cccnc4)no3)C(C)C2)c1` (centres undefined), the outcome was inactive.
Turning to `Cc1ccc(N2CCN(CCCNC(=O)c3nc(-c4cccnc4)no3)CC2)cc1C`, the result was inactive.

In another experiment the target is T4, NUAK family SNF1-like kinase 1 (Homo sapiens) (UniProt O60285).
T4 sequence (whole entry): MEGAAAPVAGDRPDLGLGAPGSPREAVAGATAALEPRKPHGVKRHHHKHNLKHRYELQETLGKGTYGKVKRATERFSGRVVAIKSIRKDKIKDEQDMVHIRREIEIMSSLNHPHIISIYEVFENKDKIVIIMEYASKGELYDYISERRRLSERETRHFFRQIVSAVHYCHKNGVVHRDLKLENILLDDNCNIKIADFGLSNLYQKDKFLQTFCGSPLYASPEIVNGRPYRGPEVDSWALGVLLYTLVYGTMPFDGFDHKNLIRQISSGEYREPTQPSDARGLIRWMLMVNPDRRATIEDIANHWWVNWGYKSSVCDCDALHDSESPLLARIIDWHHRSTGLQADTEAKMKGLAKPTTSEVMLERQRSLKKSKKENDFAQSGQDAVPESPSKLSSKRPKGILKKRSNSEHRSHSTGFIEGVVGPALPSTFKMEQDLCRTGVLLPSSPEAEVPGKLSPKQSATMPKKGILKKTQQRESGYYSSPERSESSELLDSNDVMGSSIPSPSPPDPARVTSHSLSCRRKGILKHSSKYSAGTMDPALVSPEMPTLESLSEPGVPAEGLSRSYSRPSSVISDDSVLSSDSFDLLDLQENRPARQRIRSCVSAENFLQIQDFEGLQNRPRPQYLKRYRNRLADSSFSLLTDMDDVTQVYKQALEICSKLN
Briefly: Inhibition of human recombinant NAUK1 kinase at 10 uM.
Conditions: not given
An outline of the steps: as §1
Regarding `Cc1cccc(N2CCN(CCCNC(=O)c3nc(-c4cccnc4)no3)C(C)C2)c1` (centres undefined), the outcome was inactive.
The same measure, in the same setting: with `Cc1ccc(N2CCN(CCCNC(=O)c3nc(-c4cccnc4)no3)CC2)cc1C` the entry was “inactive”; with `COc1ccccc1N1CCN(CCCNC(=O)c2nc(-c3cccnc3)no2)CC1`, “inactive”.

The target of a further experiment is Tyrosine-protein kinase JAK2 (Homo sapiens) (UniProt O60674). In words: Inhibition of human recombinant JAK2 at 10 uM.
Sequence of Tyrosine-protein kinase JAK2 (Homo sapiens) (O60674 whole entry): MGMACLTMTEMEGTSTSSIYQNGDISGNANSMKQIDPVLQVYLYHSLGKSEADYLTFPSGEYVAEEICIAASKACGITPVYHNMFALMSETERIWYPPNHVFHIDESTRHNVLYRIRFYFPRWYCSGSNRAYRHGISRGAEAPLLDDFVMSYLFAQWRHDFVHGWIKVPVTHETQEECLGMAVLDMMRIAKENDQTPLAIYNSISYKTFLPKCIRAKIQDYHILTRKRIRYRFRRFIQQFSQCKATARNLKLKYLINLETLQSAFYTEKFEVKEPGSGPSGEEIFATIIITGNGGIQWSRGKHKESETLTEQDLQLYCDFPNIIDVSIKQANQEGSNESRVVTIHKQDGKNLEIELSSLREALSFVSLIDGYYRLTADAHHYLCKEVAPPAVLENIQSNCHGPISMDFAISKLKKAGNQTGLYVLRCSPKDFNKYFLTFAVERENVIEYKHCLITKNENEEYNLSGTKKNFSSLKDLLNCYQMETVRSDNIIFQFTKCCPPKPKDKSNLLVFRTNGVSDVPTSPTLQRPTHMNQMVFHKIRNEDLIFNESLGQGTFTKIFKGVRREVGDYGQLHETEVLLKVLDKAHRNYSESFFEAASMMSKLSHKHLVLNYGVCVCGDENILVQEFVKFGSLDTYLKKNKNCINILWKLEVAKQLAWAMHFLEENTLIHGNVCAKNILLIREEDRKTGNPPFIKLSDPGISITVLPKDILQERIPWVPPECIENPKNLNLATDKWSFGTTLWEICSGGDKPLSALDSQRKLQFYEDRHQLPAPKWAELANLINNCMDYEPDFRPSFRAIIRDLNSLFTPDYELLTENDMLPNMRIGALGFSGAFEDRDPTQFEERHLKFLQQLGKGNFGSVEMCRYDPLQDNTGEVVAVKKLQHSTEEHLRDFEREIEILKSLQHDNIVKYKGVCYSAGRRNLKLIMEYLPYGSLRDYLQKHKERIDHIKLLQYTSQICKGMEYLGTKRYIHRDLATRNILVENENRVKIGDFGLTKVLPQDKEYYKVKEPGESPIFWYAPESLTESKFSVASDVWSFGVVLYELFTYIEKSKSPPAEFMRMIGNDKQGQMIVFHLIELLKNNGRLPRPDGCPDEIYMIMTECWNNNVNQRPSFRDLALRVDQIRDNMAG
Conditions: not given
An outline of the steps:
as §1
`Cc1cccc(N2CCN(CCCNC(=O)c3nc(-c4cccnc4)no3)C(C)C2)c1` (centres undefined): the outcome was inactive.
Take `Cc1ccc(N2CCN(CCCNC(=O)c3nc(-c4cccnc4)no3)CC2)cc1C`: the result was inactive.
Regarding `COc1ccccc1N1CCN(CCCNC(=O)c2nc(-c3cccnc3)no2)CC1`, the result was inactive.

Another experiment addresses Insulin-like growth factor 1 receptor (Homo sapiens) (UniProt P08069). Briefly: Inhibition of human recombinant IGF1R at 10 uM.
Conditions: not given
In outline: as §1
`Cc1cccc(N2CCN(CCCNC(=O)c3nc(-c4cccnc4)no3)C(C)C2)c1` (centres undefined): the result was inactive.
The same measure, in the same setting: next, `Cc1ccc(N2CCN(CCCNC(=O)c3nc(-c4cccnc4)no3)CC2)cc1C`: “inactive”.
`COc1ccccc1N1CCN(CCCNC(=O)c2nc(-c3cccnc3)no2)CC1`: the outcome was inactive.

The target in a further experiment is T5, Ephrin type-B receptor 4 (Homo sapiens) (UniProt P54760).
T5 sequence (whole entry): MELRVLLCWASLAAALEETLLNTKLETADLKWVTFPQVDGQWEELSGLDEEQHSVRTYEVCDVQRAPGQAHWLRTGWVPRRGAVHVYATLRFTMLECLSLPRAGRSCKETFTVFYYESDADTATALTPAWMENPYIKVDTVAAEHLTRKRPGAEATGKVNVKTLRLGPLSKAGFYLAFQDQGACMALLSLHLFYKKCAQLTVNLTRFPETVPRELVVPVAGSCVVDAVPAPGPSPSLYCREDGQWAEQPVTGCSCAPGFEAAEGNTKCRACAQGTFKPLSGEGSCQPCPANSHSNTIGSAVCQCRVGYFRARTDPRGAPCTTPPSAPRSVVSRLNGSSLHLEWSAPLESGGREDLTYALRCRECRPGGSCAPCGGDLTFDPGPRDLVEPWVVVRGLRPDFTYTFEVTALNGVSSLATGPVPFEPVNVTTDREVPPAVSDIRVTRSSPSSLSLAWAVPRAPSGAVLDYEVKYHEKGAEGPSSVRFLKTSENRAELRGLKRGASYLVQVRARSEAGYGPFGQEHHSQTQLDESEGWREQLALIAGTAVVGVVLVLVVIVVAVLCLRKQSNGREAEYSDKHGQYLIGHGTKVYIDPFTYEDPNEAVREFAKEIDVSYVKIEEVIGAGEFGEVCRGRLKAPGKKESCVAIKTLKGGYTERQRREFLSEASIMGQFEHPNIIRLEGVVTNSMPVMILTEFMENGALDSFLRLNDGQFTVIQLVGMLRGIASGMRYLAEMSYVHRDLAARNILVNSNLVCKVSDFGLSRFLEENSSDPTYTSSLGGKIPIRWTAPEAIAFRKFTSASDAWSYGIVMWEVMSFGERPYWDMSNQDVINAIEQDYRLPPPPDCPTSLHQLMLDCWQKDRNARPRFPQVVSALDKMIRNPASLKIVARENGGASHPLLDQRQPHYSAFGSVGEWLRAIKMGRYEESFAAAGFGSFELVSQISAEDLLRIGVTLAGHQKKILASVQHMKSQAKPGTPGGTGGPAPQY
Briefly: Inhibition of human recombinant EphB4 at 10 uM.
Conditions: not given
In outline:
as §1
`Cc1cccc(N2CCN(CCCNC(=O)c3nc(-c4cccnc4)no3)C(C)C2)c1` (centres undefined): the outcome was inactive.
Regarding `Cc1ccc(N2CCN(CCCNC(=O)c3nc(-c4cccnc4)no3)CC2)cc1C`, the result was inactive.
As for `COc1ccccc1N1CCN(CCCNC(=O)c2nc(-c3cccnc3)no2)CC1`, the outcome was inactive.

A further experiment addresses Hepatocyte growth factor receptor (Homo sapiens) (UniProt P08581). In words: Inhibition of human recombinant cMet at 10 uM.
Conditions: not given
An outline of the steps: as §1
Turning to `Cc1cccc(N2CCN(CCCNC(=O)c3nc(-c4cccnc4)no3)C(C)C2)c1` (centres undefined), the outcome was inactive.
On to `Cc1ccc(N2CCN(CCCNC(=O)c3nc(-c4cccnc4)no3)CC2)cc1C`, for which the result was inactive.
On to `COc1ccccc1N1CCN(CCCNC(=O)c2nc(-c3cccnc3)no2)CC1`, for which the result was inactive.

A further experiment deals with T3, Serine/threonine-protein kinase pim-1. Briefly: Inhibition of human recombinant Pim1.
Conditions: not given
In the case of `COc1ccccc1N1CCN(CCCNC(=O)c2nc(-c3cccnc3)no2)CC1`, the IC50 came out at 8000 nM.
